Rad51 HR inh: Rad51 (human) homologous recombination inhibition; Q06609; hRad51 DNA strand exchange, fluorescence dequenching; inhibition, % at 10 µM; 0.085% of 200,000 active;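 active means inhibition above 40% at the single screening dose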;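 further: 0% = DMSO control wells and 100% = blanks with heterologous ssDNA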
Target sequence (Q06609 whole entry, looked up): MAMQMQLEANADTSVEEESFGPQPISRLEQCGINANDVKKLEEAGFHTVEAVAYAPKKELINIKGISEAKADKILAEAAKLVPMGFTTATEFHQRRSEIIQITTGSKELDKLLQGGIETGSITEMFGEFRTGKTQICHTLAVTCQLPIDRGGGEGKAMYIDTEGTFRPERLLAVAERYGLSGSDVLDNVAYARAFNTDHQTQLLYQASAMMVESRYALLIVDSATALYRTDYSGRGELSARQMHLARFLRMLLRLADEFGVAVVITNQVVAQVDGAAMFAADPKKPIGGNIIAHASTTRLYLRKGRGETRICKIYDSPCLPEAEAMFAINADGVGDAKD
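Material: Human Rad51 nucleoprotein filaments preassembled on unlabelled ssDNA | Also added: Labelled 47-mer dsDNA for strand exchange | Dosing: Single dose, 10 µM final compound | Schedule: 30-min compound preincubation and 15-min exchange, both room temperature | Technique: Fluorescence dequenching at 485/520 nm | Measure: Percent inhibition relative to plate controls and blanks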
Autophagy HCS: modulators of autophagy; 0.98% of 190,000 active; calls only at 10 µM (by protocol); MEF GFP-LC3 puncta imaging; test concentration mostly 10 µM;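 active means percentage of spot-positive cells more than 3 SD above its plate mean, without a fluorescence outlier flag or 80% toxicity; inconclusive means no clear call, values can overlap the other calls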;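 further: spot-positive cell cutoff set from DMSO-treated cells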
WT yeast gro inh: growth inhibition of WT yeast, mitochondrial fusion screen; 2.1% of 190,000 active; AID 1362; mitochondrial fusion phenotypic screen, WT strain; inhibition, % at 10 µM; in the data active means inhibition above about 58%; tested in S. cerevisiae
Cl transport mod: KCC2 (human) Cl- transport modulation. Q9H2X9. KCC2 cells, thallium flux FluoZin-2 fluorescence. B-score of Tl+ flux slope (higher = more flux/activation; lower = inhibition) at 10 µM. 2.2% of 190,000 active. AID 1456;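 active means thallium flux slope and its plate-corrected score both differing from the plate sample mean at a set confidence after two filtering rounds, in either direction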;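 further: slope of fluorescence scaled to starting intensity during 10 to 20 s after thallium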
Ins promoter up: MIN6 insulin promoter up-regulation | MIN6 insulin promoter-GFP reporter, high-content imaging; hits give high values | z-score at 5 µM | 0.3% of 190,000 active;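 active means z-score above 3 at 5 µM with at least 500 cells counted in the well; inconclusive means wells under 500 cells, flagged as cytotoxic or low count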
SKKanGAS inh: SKKanGAS growth inhibition. S. pyogenes SKKanGAS, kanamycin growth, BacTiter-Glo, 6 h. 1.3% of 300,000 active. inhibition, % at 7.5 µM;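 active means mean replicate score, as percent of positive control median, at least 50; inconclusive means mean below 50 but one replicate at or above 50; inactive means mean and every replicate below 50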;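 further: strain carries kanamycin resistance gene driven by streptokinase promoter and grows in 40 µg/ml kanamycin; loss of luminescence reflects streptokinase promoter inhibition or plain growth inhibition; 0% = median of DMSO wells and 100% = positive control at its reference dose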
Active calls of the source: *; i = inactive; ? = inconclusive; / = no result given; + = active, no number. Sampled rows, rich in hits. Any-hit rate of the full collection: about 4.2%.

SMILES	Rad51 HR inh	Autophagy HCS	WT yeast gro inh	Cl transport mod	Ins promoter up	SKKanGAS inh
Cc1ccc(CNc2ccc3c(c2)OCO3)c(C)c1	1	+	12	/	/	3
COc1ccc(-c2nc(/C=C3\C(C)=Nc4ccccc43)c(O)o2)cc1	-10	+	-6	0.85	-0.08	58*
Oc1nc(Nc2ccccc2)sc1/C=C1\C=Nc2ccccc21	-7	/	/	/	-0.05	54*
COc1ccc(Cc2nc(C)cc(Cl)n2)cc1[N+](=O)[O-]	/	/	/	/	/	-2
O=C(CCCn1c(=O)[nH]c2cc(Cl)ccc2c1=O)NCCCN1CCCC1	2	i	3	0.0027	-0.96	0
O=C(Cn1c(/C=C/c2ccccc2)nc2ccccc21)Nc1ccc(F)cc1	-1	i	68*	-0.47	0.3	35
Cc1cccc(C(=O)OC2CCOC2=O)c1C (centres undefined)	/	/	/	/	/	2
COc1ccc(CC(=O)Nc2nc(-c3cccc([N+](=O)[O-])c3)cs2)cc1	0	i	8	-0.17	0.07	1
CC(=O)Nc1ccc(NC(=O)c2c(C)nn(Cc3ccccc3Cl)c2C)cc1	/	/	/	/	/	5
Cc1nn(C)c(C(=O)Nc2ccc(S(=O)(=O)NC34CC5CC(CC(C5)C3)C4)cc2)c1Br	-2	i	56	0.7	/	53*
N=c1ccn(CC(=O)c2ccc(-c3ccccc3)cc2)cc1	-18	i	66*	0.054	-0.57	0
CCOc1ccc(NC(=S)N(CCOC)C(C)c2ccco2)cc1 (centres undefined)	18	/	/	-0.039	0.27	17
O=C(NNC(=S)NC(=O)c1cccnc1)c1ccc(Cl)cc1	-6	i	2	/	-0.9	52*
C/C(N)=C(/C#N)C(=O)CSc1nnnn1-c1ccccc1	6	i	94*	-0.68	1.1	5
O=C(NN=C1c2ccccc2-c2ccccc21)c1ccccc1	/	/	/	/	/	37
O=C(CCC1CCCNC1)c1ccccc1 (centres undefined)	/	/	/	/	/	-1
COc1ccccc1NC(=S)NC1CCCC1	/	/	/	/	/	0
COc1ccc(N2CCN(CC(=O)Nc3ncc(C)s3)CC2)cc1	/	/	/	/	/	10
CCN1CCN(c2cc(N3CCc4ccccc4C3)c(F)cc2[N+](=O)[O-])CC1	-3	i	81*	0.22	-1.3	4
CCOC(=O)c1c(NC(=O)CSc2nc(C)cc(C)c2C#N)sc(C(C)=O)c1C	/	+	-7	-0.35	-0.95	4
COc1cccc(NC(=O)CSc2nnc(-c3ccoc3C)n2C)c1	/	/	/	/	/	-2
Cc1ccc(Nc2nc(N)c([N+](=O)[O-])c(NCc3ccco3)n2)cc1C	5	i	72*	-0.53	-1.8	60*
COc1ccc(NC(=O)c2cc(-c3ccc(C)c(C)c3O)n[nH]2)cc1Cl	/	/	/	/	/	57*
FC(F)(F)c1cnc(NNC(=S)Nc2ccc(Cl)cc2)c(Cl)c1	0	i	76	30*	/	16
COc1ccc(/C=N/Nc2cc(C)nc(-n3nc(C)cc3C)n2)c(OC)c1	1	i	54	-0.032	/	103*
SMILES	Rad51 HR inh	Autophagy HCS	WT yeast gro inh	Cl transport mod	Ins promoter up	SKKanGAS inh
O=C(Nc1cccc(Cl)c1)c1cccc(Oc2ccc([N+](=O)[O-])cc2Cl)c1	2	i	36	0.18	0.25	3
O=C(Nc1cccnc1)c1cccc(S(=O)(=O)N2CCc3ccccc32)c1	19	i	6	0.16	0.12	-9
CNC(=O)CS(=O)CC(=O)Nc1cc(OCCOC)c(Cl)cc1Cl (centres undefined)	-12	i	11	1.6	-0.57	-7
COc1ccc(CNc2nc3c(c(=O)n(Cc4ccc(Br)cc4)c(=O)n3C)n2C)cc1	-6	i	45	-0.034	-0.78	54*
CCn1cc(C(=O)NC(=S)Nc2ccccc2[N+](=O)[O-])cn1	/	/	/	/	/	7
CN(C)S(=O)(=O)c1ccc(C(=O)Nc2ccn(C)n2)cc1	/	/	/	/	/	-6
Cc1c(Cl)cccc1NC(=S)N(CCCN1CCOCC1)Cc1ccco1	3	i	-8	/	-0.62	4
COc1ccccc1NC(=O)c1cc2ccccc2o/c1=N\O	2	/	-12	/	0.87	-7
CCOc1ccc(NC2=NCC(=O)N2Cc2cccs2)cc1	3	i	-1	-1.1	4.8*	-7
Cc1cc(C)c(S(=O)(=O)Nc2ccc3c(c2)CCC3)c(C)c1	-11	i	77*	-1.9	-0.01	12
COC(=O)c1ccc(NC(=S)NC(=O)c2c(Cl)cnn2C)cc1	4	i	15	36*	/	6
O=C(CN1CCN(Cc2ccccc2Cl)CC1)N/N=C/c1cccs1	/	/	/	-0.84	-1.1	-4
COc1cccc(/C=N/Nc2ncnc3scc(-c4ccccc4)c23)c1O	/	i	-6	-0.74	?	82*
CC(C)(C)C1CCc2[nH]c3ccccc3c(=O)c2C1 (centres undefined)	-1	i	82*	/	-0.15	0
CCCCCCOC(=O)C[N+](C)(C)CCOC1CC2CCC1(C)C2(C)C (centres undefined)	7	i	57	/	?	19
C=CCn1c(O)c(N=Nc2ccccc2C)c2ccccc21	9	i	-17	-0.27	0.54	5
Cc1cc(/C=N/n2cnnc2)c(C)n1-c1ccc(OCc2ccc(F)cc2)cc1	6	i	62*	-0.039	1.3	26
O=C(COC(=O)c1ccccc1NCCO)Nc1cccc(S(=O)(=O)NC2=NCCCCC2)c1	/	/	/	/	/	1
Cc1ccc(NC(=O)c2cc(NC(=O)c3ccco3)ccc2N2CCOCC2)cc1Cl	-7	+	-3	-0.2	-1.3	24
O=c1oc2cc(OCc3ccc(F)cc3F)ccc2cc1-c1ccc2ccccc2n1	-7	i	1	0.41	0	-7
CC1=[N+](C)c2c(ccc3cccnc23)C1(C)C	5	i	82*	0.71	0.45	/
CCN(CC)C(=S)Nc1cc(C(=O)OC)ccc1C(=O)OC	3	i	-8	0.0042	-0.1	-9
CCC(/C=C1\Sc2ccc(OC)cc2N1CCO)=C\c1sc2ccc(OC)cc2[n+]1CCO	/	i	84*	-0.78	-0.81	/
COc1ccccc1C(=O)Nc1nnc(-c2ccc3c(c2)CCCC3)o1	-2	i	60*	-1.8	2.5	58*
COc1ccc(C(C)(C)C)cc1NC(=O)c1ccoc1C	-3	i	65*	/	0.65	0
Cc1ccc(-c2nc3ccc(Cl)cc3c(=O)n2O)cc1	/	/	/	/	/	70*
COC(=O)c1cccc(NC(=S)N2CCN(c3ccccc3F)CC2)c1	/	i	12	0.0033	-0.37	-5
CCCNC(=O)C1CCC(CNS(=O)(=O)c2ccc3c(c2)N(C(C)=O)CCO3)CC1 (centres undefined)	/	/	/	/	/	-3

Screening results: PubChem BioAssay, several laboratories
